Results pooled from the literature.
Lines come from different studies, so protocols differ. pIC50: −log10 of the molar value.
Action: inhibitor
CDK2: Cyclin-dependent kinase 2 (CDK2, Homo sapiens, UniProt P24941)
PARP2: Poly [ADP-ribose] polymerase 2 (PARP2, Homo sapiens, UniProt Q9UGN5)

For `Cc1n[nH]c2ccc3nc(-c4ccc(C(=O)NCCN(C)C)cc4)c4c(c3c12)CCC(C)(C)C4`, the pIC50 was under 6.00 (CDK2; enzyme activity).
For `CCc1ccc(Cn2nnc3c4ccc(F)cc4c(=O)[nH]c32)cc1`, the pIC50 was under 5.00 (PARP2; enzyme activity, fluorescence).
`Cn1cc(C2=C(c3cn(CCCSC(=N)N)c4ccccc34)C(=O)NC2=O)c2ccccc21` has a pIC50 of 6.19 (Serine/threonine-protein kinase VRK1 (VRK1, Homo sapiens, UniProt Q99986); enzyme activity).
With `Cc1ccc(Cn2nnc3c4ccc(F)cc4c(=O)[nH]c32)cc1` the pIC50 was under 5.00 (PARP2; enzyme activity).
The pIC50 of `NC(=O)c1cccnc1` is reported as under 4.50 (Nicotinamide N-methyltransferase (NNMT, Homo sapiens, UniProt P40261); enzyme activity in cells).
The pIC50 of `Cc1cc(O)c(-c2ccc([C@@H](C)CN(C)C)cc2)c2c1[nH]c(=O)c1sccc12` is reported as under 6.00 (Cyclin-dependent kinase 8, with cyclin C (CDK8, Homo sapiens, UniProt P49336); enzyme activity).
For `Cc1n[nH]c2ccc3nc(-c4ccc(C(=O)NCCN(C)C)cc4)c4c(c3c12)CCC(F)(F)C4`, the pIC50 was 6.23 (CDK2; enzyme activity).
With `NC/C(=C\F)COc1cccc(Cn2c(=S)[nH]c(=O)c3[nH]cnc32)c1` the pIC50 was under 4.00 (Sodium channel protein type 5 subunit alpha (SCN5A, Homo sapiens, UniProt Q14524); ion current).
The pIC50 of `COc1ccc2c(=O)[nH]c3c(nnn3Cc3ccc(C)cc3)c2c1` is reported as under 5.00 (PARP2; enzyme activity, fluorescence).
The pIC50 of `CC(=O)N1C(=O)NC(C)=C(C(=O)OCc2ccccc2)C1c1cccc([N+](=O)[O-])c1` (racemic) is reported as 5.59 (Voltage-dependent L-type calcium channel subunit alpha-1C (Cacna1c, Rattus norvegicus, UniProt P22002); ion current, patch clamp).
With `O=c1[nH]c2c(nnn2Cc2ccc(C(F)(F)F)cc2)c2ccc(F)cc12` the pIC50 was under 5.00 (PARP2; enzyme activity).
`CN(C)CCNC(=O)c1ccc(-c2nc3ccc4[nH]ncc4c3c3c2CC(C)(C)CC3)cc1` gave a pIC50 of 6.84 (CDK2; enzyme activity).
